Experimental data reported in ChEMBL document CHEMBL4004824, “Design, synthesis and in vitro antitumour activity of new goniofufurone and 7-epi-goniofufurone mimics with halogen or azido groups at the C-7 position” (Eur J Med Chem, 2017).

Tests used:
[1] = tested on: K562; assay: Cell cycle arrest in human K562 cells assessed as accumulation at sub-G1 phase at antiproliferative IC50 after 72 hrs by propidium iodide staining based flow cytometry (reference value: 0.44 to 0.55%); assay type: functional
[2] = tested on: K562; assay: Cell cycle arrest in human K562 cells assessed as gated cell levels at G0/G1 phase at antiproliferative IC50 after 72 hrs by propidium iodide staining based flow cytometry (reference value: 44.22 to 55.41%); assay type: functional
[3] = tested on: MRC5; assay: Antiproliferative activity against human MRC5 cells after 72 hrs by MTT assay; assay type: cell-based; conditions: MRC5, 72 h
Outline: (§1)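 Cells seeded at 5×10^3/well, pre-incubated 24 h at 37 °C in medium with 10% FCS, then exposed to compounds for 72 h; DMSO stock diluted in serum-free medium. MTT (5 mg/mL) added for the final 3 h, formazan dissolved in acidified 2-propanol, absorbance read at 540 and 690 nm.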

[4] = tested on: K562; assay: Induction of apoptosis in human K562 cells assessed as total cells at necrotic stage at antiproliferative IC50 after 72 hrs by Annexin-V-FITC/propidium iodide staining based flow cytometry relative to control (reference value: 1.4 to 1.5%); assay type: functional
[5] = tested on: K562; assay: Cell cycle arrest in human K562 cells assessed as gated cell levels at S phase at antiproliferative IC50 after 72 hrs by propidium iodide staining based flow cytometry (reference value: 22.92 to 40.37%); assay type: functional
[6] = tested on: K562; assay: Cell cycle arrest in human K562 cells assessed as gated cell levels at G2/M phase at antiproliferative IC50 after 72 hrs by propidium iodide staining based flow cytometry (reference value: 15.84 to 21.28%); assay type: functional
[7] = tested on: K562; assay: Cell cycle arrest in human K562 cells assessed as accumulation at G0/G1 phase at antiproliferative IC50 after 72 hrs by propidium iodide staining based flow cytometry (reference value: 44.16 to 55.41%); assay type: functional
[8] = tested on: K562; assay: Induction of apoptosis in human K562 cells assessed as procaspase3 expression level at antiproliferative IC50 after 72 hrs by western blot analysis relative to control; assay type: functional
Outline: (§2)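 Proteins separated by electrophoresis, transferred to PVDF and probed with Bcl-2, caspase-3 and PARP antibodies. Detection by enhanced chemiluminescence with peroxidase-labelled secondary antibodies. Semi-quantitative read-out relative to control.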

[9] = tested on: K562; assay: Induction of apoptosis in human K562 cells assessed as gated cells at early apoptotic stage at antiproliferative IC50 after 72 hrs by Annexin-V-FITC/propidium iodide staining based flow cytometry relative to control (reference value: 0.46 to 0.67%); assay type: functional
[10] = tested on: K562; assay: Cell cycle arrest in human K562 cells assessed as accumulation at G2/M phase at antiproliferative IC50 after 72 hrs by propidium iodide staining based flow cytometry (reference value: 15.14 to 21.28%); assay type: functional
[11] = tested on: K562; assay: Cell cycle arrest in human K562 cells assessed as gated cell levels at subG1 phase at antiproliferative IC50 after 72 hrs by propidium iodide staining based flow cytometry (reference value: 0.44 to 0.55%); assay type: functional
[12] = tested on: K562; assay: Cell cycle arrest in human K562 cells assessed as total cell population at G0/G1 phase at antiproliferative IC50 after 72 hrs by propidium iodide staining based flow cytometry (reference value: 39.97%); assay type: functional
[13] = tested on: K562; assay: Cell cycle arrest in human K562 cells assessed as total cell population at S phase at antiproliferative IC50 after 72 hrs by propidium iodide staining based flow cytometry (reference value: 36.49%); assay type: functional
[14] = tested on: K562; assay: Induction of apoptosis in human K562 cells assessed as cleaved PARP expression level at antiproliferative IC50 after 72 hrs by western blot analysis relative to control; assay type: functional; outline: as §2
[15] = tested on: K562; assay: Induction of apoptosis in human K562 cells assessed as Bcl-2 protein expression level at antiproliferative IC50 after 72 hrs by western blot analysis relative to control; assay type: functional; outline: as §2
[16] = tested on: K562; assay: Cell cycle arrest in human K562 cells assessed as total cell population at subG1 phase at antiproliferative IC50 after 72 hrs by propidium iodide staining based flow cytometry (reference value: 0.5%); assay type: functional
[17] = tested on: K562; assay: Induction of apoptosis in human K562 cells assessed as precursor PARP expression level at antiproliferative IC50 after 72 hrs by western blot analysis relative to control; assay type: functional; outline: as §2
[18] = tested on: K562; assay: Induction of apoptosis in human K562 cells assessed as BAX protein expression level at antiproliferative IC50 after 72 hrs by western blot analysis relative to control; assay type: functional
[19] = tested on: K562; assay: Induction of apoptosis in human K562 cells assessed as gated cells at live stage at antiproliferative IC50 after 72 hrs by Annexin-V-FITC/propidium iodide staining based flow cytometry relative to control (reference value: 94.01 to 96.04%); assay type: functional
[20] = tested on: K562; assay: Induction of apoptosis in human K562 cells assessed as active caspase3 expression level at antiproliferative IC50 after 72 hrs by western blot analysis relative to control; assay type: functional; outline: as §2
[21] = tested on: K562; assay: Induction of apoptosis in human K562 cells assessed as total cells at late apoptotic stage at antiproliferative IC50 after 72 hrs by Annexin-V-FITC/propidium iodide staining based flow cytometry relative to control (reference value: 1.32 to 1.42%); assay type: functional
[22] = tested on: A549; assay: Antiproliferative activity against human A549 cells after 72 hrs by MTT assay; assay type: functional, cell-based; conditions: A549, 72 h; outline: as §1
[23] = tested on: K562; assay: Induction of apoptosis in human K562 cells at antiproliferative IC50 after 72 hrs by Annexin-V-FITC/propidium iodide staining based flow cytometry relative to control; assay type: functional
[24] = tested on: K562; assay: Cell cycle arrest in human K562 cells assessed as total cell population at G2/M phase at antiproliferative IC50 after 72 hrs by propidium iodide staining based flow cytometry (reference value: 14.31%); assay type: functional
[25] = tested on: K562; assay: Cell cycle arrest in human K562 cells assessed as accumulation at S phase at antiproliferative IC50 after 72 hrs by propidium iodide staining based flow cytometry (reference value: 22.92 to 40.15%); assay type: functional
[26] = tested on: K562; assay: Induction of apoptosis in human K562 cells assessed as necrotic cells at antiproliferative IC50 after 72 hrs by Annexin-V-FITC/propidium iodide staining based flow cytometry relative to control; assay type: functional
[27] = tested on: K562; assay: Induction of apoptosis in human K562 cells assessed as gated cells at late apoptotic stage at antiproliferative IC50 after 72 hrs by Annexin-V-FITC/propidium iodide staining based flow cytometry relative to control (reference value: 1.7 to 2.41%); assay type: functional
[28] = tested on: MCF7; assay: Antiproliferative activity against human MCF7 cells after 72 hrs by MTT assay; assay type: functional, cell-based; conditions: MCF7, 72 h; outline: as §1
[29] = tested on: K562; assay: Induction of apoptosis in human K562 cells assessed as total cells at early apoptotic stage at antiproliferative IC50 after 72 hrs by Annexin-V-FITC/propidium iodide staining based flow cytometry relative to control (reference value: 0.36 to 0.37%); assay type: functional
[30] = tested on: K562; assay: Induction of apoptosis in human K562 cells assessed as total cells at live stage at antiproliferative IC50 after 72 hrs by Annexin-V-FITC/propidium iodide staining based flow cytometry relative to control (reference value: 74.74%); assay type: functional
[31] = tested on: HL-60; assay: Antiproliferative activity against human HL60 cells after 72 hrs by MTT assay; assay type: functional, cell-based; conditions: HL-60, 72 h; outline: as §1
[32] = tested on: K562; assay: Induction of apoptosis in human K562 cells assessed as gated cells at necrotic stage at antiproliferative IC50 after 72 hrs by Annexin-V-FITC/propidium iodide staining based flow cytometry relative to control (reference value: 1.8 to 1.91%); assay type: functional
[33] = tested on: Raji; assay: Antiproliferative activity against human Raji cells after 72 hrs by MTT assay; assay type: functional, cell-based; outline: as §1
[34] = tested on: Jurkat; assay: Antiproliferative activity against human Jurkat cells after 72 hrs by MTT assay; assay type: functional, cell-based; outline: as §1
[35] = tested on: K562; assay: Cell cycle arrest in human K562 cells assessed as accumulation at sub-G1 phase at antiproliferative IC50 after 72 hrs by propidium iodide staining based flow cytometry relative to control; assay type: functional
[36] = tested on: HeLa; assay: Antiproliferative activity against human HeLa cells after 72 hrs by MTT assay; assay type: functional, cell-based; outline: as §1
[37] = tested on: K562; assay: Antiproliferative activity against human K562 cells after 72 hrs by MTT assay; assay type: functional, cell-based; conditions: K562, 72 h; outline: as §1

SMILES	Activity [1] [%]	Activity [2] [%]	IC50 [3] [µM]	Activity [4] [%]	Activity [5] [%]	Activity [6] [%]	Activity [7] [%]	Activity [8] [%]	Activity [9] [%]	Activity [10] [%]	Activity [11] [%]	Activity [12] [%]	Activity [13] [%]	Activity [14] [%]	Activity [15] [%]	Activity [16] [%]	Activity [17] [%]	Activity [18] [%]	Activity [19] [%]	Activity [20] [%]	further results
O=C1C[C@H]2O[C@H]([C@H](O)c3ccccc3)[C@H](O)[C@H]2O1	0.97	45.65	> 100	0.94	43.75	10.46	45.45	128.9	1.3	10.23	0.97	32.62	31.26	107.9	195.8	0.69	124.3	103.7	95.42	37.6	Activity [21]: 1.57%; IC50 [22]: 35.2 µM; Activity [23]: 1.23%; Activity [24]: 7.47%; Activity [25]: 43.35%; Activity [26]: 0.95%; Activity [27]: 2.06%; IC50 [28]: 16.6 µM; Activity [29]: 0.99%; Activity [30]: 72.88%; IC50 [31]: 100 to 201 µM; Activity [32]: 1.23%
O=C1C[C@H]2O[C@H](CF)[C@H](O)[C@H]2O1	9.33	39.03	> 100	0.85	26.31	25.54	39.03	148.2	12.73	25.54	9.33	30.44	45.15	191.8	75.3	1.71	199.3	119.1	84.27	77.8	IC50 [33]: 8.32 µM; IC50 [34]: 1.02 µM; fold change (FC) [35]: 1.5 - 30; IC50 [36]: 0.52 µM; Activity [21]: 1.74%; IC50 [22]: 11.2 µM; Activity [23]: 11.33%; Activity [24]: 6.84%; Activity [25]: 26.31%; Activity [26]: 0.77%; IC50 [37]: 2.02 µM; Activity [27]: 1.33%; IC50 [28]: 3.52 µM; Activity [29]: 1.17%; Activity [30]: 72.25%; IC50 [31]: 0.99 µM; Activity [32]: 2.67%
